Data set [1] in a line: Cytotoxicity against human HCT15 cell line. The class given is cell-based. The note with it: HCT-15 cells, read-out: ED50 (the source's name).
Data set [2] in a line: Cytotoxicity against human XF498 cell line. It counts as cell-based. As to conditions: XF498 cells, read-out: ED50 (the source's name).
Data set [3] is described as follows: Cytotoxicity against human SK-MEL-2 cell line. It counts as cell-based. As to conditions: SK-MEL-2 cells, read-out: ED50 (the source's name).
Data set [4] can be described thus: Cytotoxicity against human A549 cell line. It counts as cell-based. As to conditions: A549 cells, read-out: ED50 (the source's name).
Data set [5] can be described thus: Cytotoxicity against human SK-OV-3 cell line. It counts as cell-based. The note with it: SK-OV-3 cells, read-out: ED50 (the source's name).
Data set [6] has as its system Escherichia coli. Description: Antibacterial activity against […] Escherichia coli TEM. The class given is functional. The method, boiled down:
(§1)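 Agar dilution MIC: Mueller Hinton agar plates containing 17 serial dilutions of sample (final 25 to 0.002 μg/mL), meropenem and imipenem as standards. Strains grown 18 h at 37 °C in Fleisch extract broth (10% horse serum for some strains), spotted onto plates by automatic inoculator; MIC read after 18 h incubation.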

For another data set, the system named is Klebsiella oxytoca. Description: Antibacterial activity against […] Klebsiella oxytoca 1082E. It counts as functional. The method, boiled down:
as §1

Data set [7] deals with Pseudomonas aeruginosa. Description: Antibacterial activity against […] Pseudomonas aeruginosa 1771M. It counts as functional. In short, it runs like this: as §1
Data set [8] deals with Pseudomonas aeruginosa. Description: Antibacterial activity against […] Pseudomonas aeruginosa 1592E. The class given is functional. The method, boiled down: as §1
The subject of data set [9] is Escherichia coli. Description: Antibacterial activity against […] Escherichia coli 078. It counts as functional. The method, boiled down: as §1
Data set [10] has as its system Staphylococcus aureus. Description: Antibacterial activity against methicillin-resistant Staphylococcus aureus 285. It counts as functional. The method, boiled down: as §1
For data set [11], the system named is Escherichia coli. The experiment in a line: Antibacterial activity against […] Escherichia coli DC2. The class given is functional. In short, it runs like this: as §1
In a further data set the test system is Enterococcus faecium. Description: Antibacterial activity against […] Streptococcus faecium MD8b. It counts as functional. The method, boiled down:
as §1

Data set [12] concerns Staphylococcus aureus. Description: Antibacterial activity against methicillin-resistant Staphylococcus aureus SG511. The class given is functional. The method, boiled down:
as §1

Data set [13] has as its system Streptococcus pyogenes. The experiment in a line: Antibacterial activity against methicillin-resistant Streptococcus pyogenes 77A. It counts as functional. In short, it runs like this: as §1
The subject of another data set is Salmonella typhimurium. The experiment in a line: Antibacterial activity against […] Salmonella Typhimurium. The class given is functional, Salmonella enterica subsp. enterica serovar Typhimurium. As to conditions: Salmonella enterica. The method, boiled down:
as §1

For data set [14], the system named is Pseudomonas aeruginosa. The experiment in a line: Antibacterial activity against […] Pseudomonas aeruginosa 1771. It counts as functional. The method, boiled down: as §1
Data set [15] deals with Pseudomonas aeruginosa. Description: Antibacterial activity against […] Pseudomonas aeruginosa 9027. It counts as functional. The method, boiled down:
as §1

Data set [16] relates to Escherichia coli. Description: Antibacterial activity against […] Escherichia coli DC0. The class given is functional. The method, boiled down: as §1
The test system of data set [17] is Streptococcus pyogenes. The experiment in a line: Antibacterial activity against methicillin-resistant Streptococcus pyogenes 308A. The class given is functional. The method, boiled down: as §1
For data set [18], the system named is Escherichia coli. The experiment in a line: Antibacterial activity against […] Escherichia coli 1507E. The class given is functional. The method, boiled down: as §1
Data set [19] deals with Enterobacter cloacae. The experiment in a line: Antibacterial activity against […] Enterobacter cloacae 1321E. The class given is functional. The method, boiled down:
as §1

In a further data set the test system is Klebsiella aerogenes. Description: Antibacterial activity against […] Klebsiella aerogenes 1522E. It counts as functional. In short, it runs like this: as §1
The subject of data set [20] is Enterobacter cloacae. Description: Antibacterial activity against […] Enterobacter cloacae P99. It counts as functional. In short, it runs like this: as §1
The subject of data set [21] is Staphylococcus aureus. The experiment in a line: Antibacterial activity against methicillin-resistant Staphylococcus aureus 503. It counts as functional. The method, boiled down: as §1

Each structure is given as a SMILES string. In brackets after ≈: the same amount, converted by molar mass.

Take `O=C1NC[C@@H](c2c[nH]c3ccccc23)N[C@H]1c1c[nH]c2ccccc12`: the CC50 is greater than 10 µg/mL in [1]; greater than 10 µg/mL in data set [2]; greater than 10 µg/mL in data set [3]; greater than 10 µg/mL in data set [4]; 9.64 µg/mL (≈ 29.2 µM) in data set [5].
In the case of `O=C1NC[C@@H](c2c[nH]c3ccccc23)N=C1c1c[nH]c2ccccc12`, the MIC (commonly the smallest concentration in the dilution series that meets the test's criterion for growth inhibition) in the data set on Escherichia coli [6] was greater than 25 µg/mL; against Klebsiella oxytoca, greater than 25 µg/mL; with Pseudomonas aeruginosa [7], greater than 25 µg/mL; with Pseudomonas aeruginosa [8] it was 25 µg/mL (≈ 76.1 µM); against Escherichia coli [9], greater than 25 µg/mL; in the data set on Staphylococcus aureus [10] it was greater than 25 µg/mL. Also, the minimum inhibitory concentration (MIC) against Escherichia coli [11] is greater than 25 µg/mL; against Enterococcus faecium it was greater than 25 µg/mL; against Staphylococcus aureus [12] it was greater than 25 µg/mL; in the data set on Streptococcus pyogenes [13], greater than 25 µg/mL; in the data set on Salmonella typhimurium, greater than 25 µg/mL; with Pseudomonas aeruginosa [14] it was 25 µg/mL (≈ 76.1 µM). Besides, the minimum inhibitory concentration (MIC) with Pseudomonas aeruginosa [15], against Escherichia coli [16], in the data set on Streptococcus pyogenes [17], against Escherichia coli [18], in the data set on Enterobacter cloacae [19] and in the data set on Klebsiella aerogenes was greater than 25 µg/mL throughout. Besides, the MIC in the data set on Enterobacter cloacae [20] and in the data set with Staphylococcus aureus [21] was greater than 25 µg/mL in each case. The CC50 in [1] was determined as 4.79 µg/mL (≈ 14.6 µM); in data set [2] it was 24.1 µg/mL (≈ 73.4 µM); in data set [3], 13.7 µg/mL (≈ 41.7 µM); in [4], 11.7 µg/mL (≈ 35.6 µM); in [5] it was 12.6 µg/mL (≈ 38.4 µM).
`C[C@@H](O)[C@H]1C(=O)N2C(C(=O)O)=C(S[C@@H]3CN[C@H](C(=O)N(C)C)C3)[C@H](C)[C@H]12` [MEROPENEM]: the MIC against Klebsiella oxytoca came out at 0.049 µg/mL (≈ 0.128 µM); in the data set with Pseudomonas aeruginosa [7], 0.049 µg/mL (≈ 0.128 µM); against Pseudomonas aeruginosa [8] it was 0.098 µg/mL (≈ 0.256 µM); against Staphylococcus aureus [10] it was 0.098 µg/mL (≈ 0.256 µM); against Escherichia coli [11] it was 0.013 µg/mL (≈ 0.0339 µM); with Staphylococcus aureus [12], 0.049 µg/mL (≈ 0.128 µM). Besides, the MIC amounted to 0.004 µg/mL (≈ 0.0104 µM) in the data set with Streptococcus pyogenes [13], 0.391 µg/mL (≈ 1.02 µM) in the data set with Pseudomonas aeruginosa [14], 0.004 µg/mL (≈ 0.0104 µM) against Streptococcus pyogenes [17] and 0.049 µg/mL (≈ 0.128 µM) against Staphylococcus aureus [21].
Regarding `O=C(C1=NC(c2c[nH]c3cc(Br)ccc23)CN1)c1c[nH]c2ccccc12` (stereo not given) [SPONGOTINE A], the CC50 in data set [1] came out at 9.8 µg/mL (≈ 24.1 µM); in [2], 7.22 µg/mL (≈ 17.7 µM); in data set [3], 5.04 µg/mL (≈ 12.4 µM); in data set [4], 6.82 µg/mL (≈ 16.7 µM); in data set [5], 3.71 µg/mL (≈ 9.11 µM).
Regarding `O=C1NC[C@@H](c2c[nH]c3cc(Br)ccc23)N[C@H]1c1c[nH]c2ccccc12`, the minimum inhibitory concentration (MIC) was greater than 25 µg/mL in the data set with Escherichia coli [6]; greater than 25 µg/mL with Klebsiella oxytoca; greater than 25 µg/mL in the data set with Pseudomonas aeruginosa [7]; 25 µg/mL (≈ 61.1 µM) against Pseudomonas aeruginosa [8]; greater than 25 µg/mL in the data set with Escherichia coli [9]; greater than 25 µg/mL in the data set with Staphylococcus aureus [10]. The MIC against Escherichia coli [11] was greater than 25 µg/mL; in the data set with Enterococcus faecium, greater than 25 µg/mL; in the data set on Staphylococcus aureus [12], greater than 25 µg/mL; in the data set on Streptococcus pyogenes [13] it was greater than 25 µg/mL; against Salmonella typhimurium, greater than 25 µg/mL; with Pseudomonas aeruginosa [14] it was 25 µg/mL (≈ 61.1 µM). For the same compound, the MIC is greater than 25 µg/mL against Pseudomonas aeruginosa [15]; greater than 25 µg/mL in the data set on Escherichia coli [16]; 25 µg/mL (≈ 61.1 µM) against Streptococcus pyogenes [17]; greater than 25 µg/mL against Escherichia coli [18]; greater than 25 µg/mL against Enterobacter cloacae [19]; greater than 25 µg/mL against Klebsiella aerogenes. Also, the MIC in the data set with Enterobacter cloacae [20] and against Staphylococcus aureus [21] was greater than 25 µg/mL throughout. The CC50 in data set [1] came out at 6.3 µg/mL (≈ 15.4 µM); in [2], 6.8 µg/mL (≈ 16.6 µM); in data set [3] it was 7.1 µg/mL (≈ 17.3 µM); in data set [4], 4.2 µg/mL (≈ 10.3 µM); in data set [5], 6 µg/mL (≈ 14.7 µM).
Turning to `O=C(C1=NC(c2c[nH]c3ccccc23)CN1)c1c[nH]c2cc(Br)ccc12` (stereo not given) [SPONGOTINE B], the MIC is greater than 25 µg/mL against Escherichia coli [6]; 25 µg/mL (≈ 61.4 µM) in the data set on Klebsiella oxytoca; 25 µg/mL (≈ 61.4 µM) against Pseudomonas aeruginosa [7]; greater than 25 µg/mL with Pseudomonas aeruginosa [8]; greater than 25 µg/mL against Escherichia coli [9]; 25 µg/mL (≈ 61.4 µM) in the data set with Staphylococcus aureus [10]. In addition, the MIC with Escherichia coli [11] was 25 µg/mL (≈ 61.4 µM); in the data set with Enterococcus faecium, greater than 25 µg/mL; in the data set with Staphylococcus aureus [12], 25 µg/mL (≈ 61.4 µM); in the data set on Streptococcus pyogenes [13], 25 µg/mL (≈ 61.4 µM); against Salmonella typhimurium, greater than 25 µg/mL; against Pseudomonas aeruginosa [14], greater than 25 µg/mL. Besides, the MIC in the data set on Pseudomonas aeruginosa [15] was greater than 25 µg/mL; in the data set on Escherichia coli [16], greater than 25 µg/mL; against Streptococcus pyogenes [17] it was 25 µg/mL (≈ 61.4 µM); against Escherichia coli [18] it was greater than 25 µg/mL; in the data set with Enterobacter cloacae [19], greater than 25 µg/mL; in the data set with Klebsiella aerogenes it was greater than 25 µg/mL. Moreover, the MIC with Enterobacter cloacae [20] is greater than 25 µg/mL; in the data set on Staphylococcus aureus [21], 25 µg/mL (≈ 61.4 µM). Further, the CC50 in data set [1], in data set [2], in data set [3], in [4] and in data set [5] was greater than 30 µg/mL each time.
Turning to `COc1cccc2c1C(=O)c1c(O)c3c(c(O)c1C2=O)C[C@@](O)(C(=O)CO)C[C@@H]3O[C@H]1C[C@H](N)[C@H](O)[C@H](C)O1` [DOXORUBICIN], the CC50 is 0.02 µg/mL (≈ 0.0368 µM) in [1]; 0.01 µg/mL (≈ 0.0184 µM) in data set [2]; 0.01 µg/mL (≈ 0.0184 µM) in data set [3]; 0.01 µg/mL (≈ 0.0184 µM) in data set [4]; 0.03 µg/mL (≈ 0.0552 µM) in data set [5].
